INS promoter inh: inhibitors of insulin promoter-driven GFP, primary screen, imaging, TRM-6 cells (human fetal islet line), eGFP reporter, cell count; inhibition, % at 2 µM; reporter expression induced with tamoxifen; AID 1273, 2008; 130,000 compounds, 0.9% hits;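 active means inhibition above the mean plus 3 SD, with well images judged a real hit on visual review, cut at about 60% in these data, passing the limit was not always enough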
RBBP9 inhibitor: human RBBP9 inhibitors, primary screen, biochemical, fluorescence polarization, FP-Rh probe, HTS; 220,000 compounds, 0.2% hits; Serine hydrolase RBBP9 (Homo sapiens), O75884; inhibition, % at 7.94 µM; AID 1515, 2009; recombinant RBBP9;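 active means inhibition above the campaign mean of all tested compounds plus 3 SD, cut at about 14% in these data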;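 further: plate controls were DMSO wells with RBBP9 for no effect and wells lacking RBBP9 protein for full effect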
Target sequence (O75884 whole entry, looked up): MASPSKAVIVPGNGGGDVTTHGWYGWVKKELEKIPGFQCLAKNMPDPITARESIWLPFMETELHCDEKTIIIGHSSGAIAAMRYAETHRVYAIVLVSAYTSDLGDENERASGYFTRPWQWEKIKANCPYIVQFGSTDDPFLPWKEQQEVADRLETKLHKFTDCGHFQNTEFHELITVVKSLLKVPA
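Test system – recombinant human RBBP9 · Input – RBBP9 2.5 µM in dispensing solution, pre-mixing · Medium – Tris buffer pH 8.0, NaCl, Pluronic · Schedule – preincubation 30 min plus labeling 45 min at 25 °C · Measured by – fluorescence polarization · Measure – % inhibition · Controls – DMSO and no-protein wells · Replicates – one well per compound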
Arbovirus anti: antivirals against arbovirus infection, primary screen, cell-based, full library, 10K replicate subset | arbovirus infection cell-based antiviral screen | inhibition, % at 10 µM | 200,000 compounds, 0.37% hits; in the data active means inhibition above about 30%
Autophagy HCS: autophagy modulators in MEF cells, primary screen, imaging, high-content, MEF GFP-LC3; MEF GFP-LC3 puncta imaging; test concentration mostly 10 µM; calls only at 10 µM (by protocol); 190,000 compounds, 0.98% hits; AID 463193, 2010;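 active means percentage of spot-positive cells more than 3 SD above its plate mean, without a fluorescence outlier flag or 80% toxicity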;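 further: spot-positive cell cutoff set from DMSO-treated cells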
PKD1 inh: inhibitors of human PKD1 kinase, biochemical, fluorescence polarization; PKD1 kinase fluorescence polarization assay; inhibition, % (concentration not given with the values); 200,000 compounds, 0.056% hits; in the data active means inhibition above about 50%
Ins promoter up: insulin promoter activators in MIN6 cells, imaging, high-content screening, mouse beta cells; MIN6 insulin promoter-GFP reporter; active compounds read high; 190,000 compounds, 0.3% hits; z-score at 5 µM;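 active means z-score above 3 at 5 µM with at least 500 cells counted in the well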
The depositor's hits bear a star; i = inactive; x = no result given; + = active, no number. In the library only some 2.1% were active in any assay of this set; here they are far more common.

SMILES	INS promoter inh	RBBP9 inhibitor	Arbovirus anti	Autophagy HCS	PKD1 inh	Ins promoter up
COc1ccccc1NC(=O)c1c(NC(=O)CCC(=O)O)sc2c1CCCCC2	x	-4	x	x	x	0.34
Cc1nc2sc3c(c2c(=O)n1/N=C/c1cccnc1)CCCC3	33	-2	-10	i	3	0.26
CCn1c(SCC(=O)Nc2ccccc2C(=O)OC)nnc1-c1cccc(C)c1	16	4	10	i	-4	0.6
CCN(CC)C(=O)c1sc2nc(-c3cccs3)cc(-c3ccc(Cl)cc3)c2c1N	-44	-16	-8	+	-7	2
CCCC1=C(C(=O)OCC)C(c2ccco2)n2ncnc2N1 (stereo not given)	x	-1	x	x	x	0.83
COc1cccc(/C=C(/C#N)c2ccc(F)cc2)c1OCc1cccc(C(=O)O)c1	-5	-8	10	i	-15	-0.19
CCOc1ccc(NC(=O)c2cnccn2)cc1	94*	-5	-2	i	-5	0.38
COc1ccc(CC(=O)OCC(=O)NC(=O)NC23CC4CC(CC(C4)C2)C3)cc1	-19	-13	-1	i	0	0.07
CCN1/C(=N\N)c2cccc3cccc1c23	x	-4	1	+	-3	1.8
c1csc(CNCCN2CCOCC2)c1	10	3	2	i	-2	x
Cn1c(SCC(=O)N2CCOCC2)nc2sc3c(c2c1=O)CCCC3	21	-4	-4	i	-5	-0.72
O=C(O)CCCC(=O)Nc1ccccc1Oc1ccccc1	x	-1	x	x	x	0.5
CN1CCc2c(sc3nc(SCC(=O)N4CCOCC4)nc(N)c23)C1	6	-9	-3	+	3	0.62
COc1ccc2nc(N3C(=O)/C(=C/c4ccc(Cl)cc4)NC3=S)sc2c1	11	-16	-13	+	5	0.61
Cc1ccccc1CS(=O)(=O)c1nnc([C@H](CC(C)C)NC(=O)OC(C)(C)C)o1	42	-8	-1	i	-5	-0.2
Cc1cc(N(C)/N=C/c2ccccc2)nc(-c2ccccc2O)n1	x	-1	-3	i	-5	-0.19
COc1ccc(CNC(=O)CN2C(=O)C3C4C=CC(C4)C3C2=O)cc1 (stereo not given)	-7	-1	-6	+	0	-0.09
CCn1nnc(NC(=O)c2sc3ccccc3c2Cl)n1	-106	-9	-2	i	-7	x
O=C(C1CCC1)N1CCc2cc(S(=O)(=O)NCc3ccco3)ccc21	82*	4	3	i	-11	-1.8
O=C(NCCO)/C(=C/c1ccc2c(c1)OCO2)NC(=O)c1ccc(Br)cc1	-8	-4	-7	+	-6	0.2
CCC(CC)c1nn2c(N)c(/C=C3\C(C)=Nc4ccccc43)c(=O)nc2s1	x	-6	x	x	x	-0.09
COc1ccc(NC(=O)N2CCN(c3cccc(C(F)(F)F)c3)CC2)cc1	75*	6	10	i	-5	x
O=C(NCC1CCCO1)c1ccccn1 (stereo not given)	75*	6	-1	i	-2	x
O=[N+]([O-])c1cccc(-c2ccc(/C=N/NC(=S)Nc3ccccc3)o2)c1	x	-5	-3	+	1	0.5
CC(C)(C)c1ccc(C(O)CCCN2CCC(C(O)(c3ccccc3)c3ccccc3)CC2)cc1 (stereo not given)	-29	-7	-44	+	-5	x
SMILES	INS promoter inh	RBBP9 inhibitor	Arbovirus anti	Autophagy HCS	PKD1 inh	Ins promoter up
O=C(CSCc1ccc(Cl)cc1)Nc1ccc(-c2nnc(-c3ccccc3)o2)cc1	x	-5	-4	+	-3	-0.32
CCN(CC)c1ccc(/C=C(/C#N)C(=O)NCc2ccccc2)o1	-169	2	7	+	-19	3
O=C(O)CCCCCN1C(=O)/C(=C\c2ccc(-c3ccc(Cl)cc3)o2)SC1=S	x	4	x	x	x	4.2*
O=C1CC(c2ccc(Br)cc2)NC(c2ccc(Br)cc2)C1c1ccccc1 (stereo not given)	0	-4	45*	i	-7	x
CCN(CC)c1ccc(/C=C/c2cc(-c3ccccc3)c3ccccc3n2)cc1	x	-9	x	x	x	15*
O=C(CC1CCS(=O)(=O)C1)Nc1ccc[nH]c1=O (stereo not given)	-112	16*	-1	i	-3	0.03
COC(=O)c1ccccc1NS(=O)(=O)c1ccc(O)c(C(=O)O)c1	-25	-4	-1	i	-6	0.23
O=C(Nc1ncn[nH]1)c1ccc(Cl)cc1Cl	18	-5	-1	i	16	1.2
CCc1ccc(-c2cc(C(F)(F)F)n3nc(C(=O)Nc4c(C)nn(Cc5ccccc5Cl)c4C)cc3n2)s1	29	1	-4	+	2	-3
C=CCc1c(C)[nH]c(=O)[nH]c1=O	78*	2	-2	i	6	-0.33
O=[N+]([O-])c1ccc(/C=N/NC(=S)Nc2ccccc2)o1	-9	-5	-5	i	2	1.3
Cc1c(CN(C)Cc2cn(C)nc2-c2ccccc2F)[nH]c2ccccc12	x	-8	-6	+	2	-0.15
Nc1c(C(=O)NC23CC4CC(CC(C4)C2)C3)sc2nc3c(c(C(F)(F)F)c12)CCC3	-13	-1	-2	+	-5	0.21
CSc1nc2ccc(Nc3nc(N4CCOCC4)nc(N4CCOCC4)n3)cc2s1	x	-1	-5	i	-2	-1.2
O=[N+]([O-])c1cccc(-c2ccc(/C=N/Nc3nc(N4CCCCC4)nc(N4CCCCC4)n3)o2)c1	x	1	7	i	-5	0.93
Cn1cccc1/C=C1\SC(=Nc2ccccc2)NC1=O	x	9	x	x	x	0.1
COc1cccc(Nc2nc3ccccc3n2C(C)C)c1	62*	-7	0	i	6	0.18
CCN(CC)c1ccc(C2NC(=O)NC(C)=C2C(=O)Nc2ccccc2)cc1 (stereo not given)	-109	-10	11	i	-3	-0.37
O=C(c1cccc(S(=O)(=O)N2CCOCC2)c1)N1CCCCCC1	0	-11	-4	+	-2	0.09
COc1ccc(Cl)cc1C(=O)C1CCCN(Cc2cnc(N3CCOCC3)s2)C1 (stereo not given)	-57	-5	12	i	0	-0.31
O=C(NN1CCOCC1)c1cc(-c2cccs2)nc2ccccc12	-57	-6	2	i	0	0.46
Cc1ccc(N=Cc2nc(/C=C/c3cccc([N+](=O)[O-])c3)oc2O)cc1	-39	-7	-13	+	3	0.84
CCc1cc(C(=O)OC)c(NC(=O)CC2SC(=NC)N(C)C2=O)s1 (stereo not given)	x	-1	-3	i	-3	0.01
COc1ccccc1C(=O)NCC1CCN(c2ccc(S(=O)(=O)N3CCOCC3)cc2)CC1	-19	-4	45*	i	5	x
CC(C)CCNC1=CC(=O)CC(c2ccccc2)C1 (stereo not given)	34	-6	-18	i	-3	1.3

Compound activity as filed in PubChem.
